As usually defined, the inhibition is the drop in the measured response relative to a control, in per cent.

Each structure is given as a SMILES string. Screen size: about 340,000 compounds; about 540 (0.16%) were called active.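 The calls were made as follows: active = inhibition above about 35% when tested at 20 µM (limit read from the data); inactive = the rest.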 Shown is part of a subset that was picked to be rich in actives.

Our source for the inhibition values is PubChem BioAssay AID493160 (Sanford-Burnham Center for Chemical Genomics, 2011).

Hexokinase HKDC1 (Homo sapiens), sequence (Q2TB90 whole entry, looked up): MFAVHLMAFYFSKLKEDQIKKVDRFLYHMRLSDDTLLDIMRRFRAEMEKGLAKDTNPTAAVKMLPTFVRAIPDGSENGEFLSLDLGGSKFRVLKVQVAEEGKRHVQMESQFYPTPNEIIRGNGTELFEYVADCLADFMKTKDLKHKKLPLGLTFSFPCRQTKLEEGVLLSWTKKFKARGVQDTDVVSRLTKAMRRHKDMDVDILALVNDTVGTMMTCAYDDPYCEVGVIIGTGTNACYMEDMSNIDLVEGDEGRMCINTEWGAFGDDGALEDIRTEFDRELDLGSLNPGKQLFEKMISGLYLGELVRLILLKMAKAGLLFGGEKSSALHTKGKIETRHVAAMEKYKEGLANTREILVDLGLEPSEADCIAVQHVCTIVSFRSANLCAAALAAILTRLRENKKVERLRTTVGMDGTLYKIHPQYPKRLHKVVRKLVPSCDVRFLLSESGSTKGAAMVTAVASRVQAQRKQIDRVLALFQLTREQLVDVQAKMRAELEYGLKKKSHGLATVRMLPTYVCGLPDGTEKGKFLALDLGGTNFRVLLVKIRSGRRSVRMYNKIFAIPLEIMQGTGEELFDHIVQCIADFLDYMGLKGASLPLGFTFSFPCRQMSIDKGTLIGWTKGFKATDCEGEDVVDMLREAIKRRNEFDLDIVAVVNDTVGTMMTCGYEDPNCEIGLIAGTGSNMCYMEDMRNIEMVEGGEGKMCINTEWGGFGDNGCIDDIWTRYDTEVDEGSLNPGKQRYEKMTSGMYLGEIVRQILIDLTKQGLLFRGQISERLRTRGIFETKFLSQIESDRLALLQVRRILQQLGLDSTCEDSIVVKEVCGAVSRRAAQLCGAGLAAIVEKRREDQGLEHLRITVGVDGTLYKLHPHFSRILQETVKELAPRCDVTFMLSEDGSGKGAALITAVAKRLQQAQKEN

This experiment deals with Hexokinase HKDC1 (Homo sapiens) (UniProt Q2TB90). The experiment can be described thus: HKDC1 hexokinase inhibitors, primary screen, biochemical, fluorescence, uHTS (AID 493160).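 Also: plate controls were DMSO wells with enzyme for no effect and DMSO wells lacking enzyme for full effect.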 Conditions: recombinant HKDC1, G6PDH/diaphorase resazurin coupled fluorescence; at 20 µM; hits give high values. In outline:
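test system = in-house recombinant HK5 (HKDC1) enzyme | amount = HKDC1 at 5 µg/mL | control set = DMSO-enzyme wells negative, buffer-substituted wells positive | compound = one dose of 20 µM, 1% DMSO | schedule = reaction time 90 min, room temperature, protected from light | technique = resorufin fluorescence at 613 nm | reagent = glucose with 1 mM ATP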
For orientation: Resazurin is reduced to fluorescent resorufin, in cell work by metabolically active cells.
Take `O=C(CSc1ccc(-c2ccco2)nn1)NCc1ccc2c(c1)OCO2`: the inhibition was -3.81% (inactive).
In the case of `O=S(N1CCCCCC1)C12CC3CC(CC(C3)C1)C2` (stereo not given) it was -7.44% (inactive); in that of `Cc1cc(=O)[nH]c2nnnn12`, 7.5% (inactive); in that of `O=C1COc2ccc(S(=O)(=O)Nc3ccc(OC(F)(F)F)cc3)cc2N1`, 2.53% (inactive).
With `COc1ccc(CNC(=O)CCN2C(=O)c3ccccc3C2=O)cc1`, the inhibition was 0.43% (inactive).
On to `CCCCn1c(N)c(N(CCOC)C(=O)COc2c(C)cccc2C)c(=O)[nH]c1=O`, for which the inhibition was -3.46% (inactive).
In the case of `COCc1c(C(=O)N/N=C\c2cccnc2)nnn1-c1nonc1N` it was -3.41% (inactive); in that of `COc1ccccc1CNS(=O)(=O)c1ccc(C)cc1`, -4.09% (inactive); in that of `COc1cc(NC(=O)C2=C(C)OCCS2)c(Cl)cc1C(=O)NCCN1CCN(C)CC1`, -3.87% (inactive).
In the case of `Cc1ccc(N(C(=O)c2ccc(S(=O)(=O)N(C)C)cc2)C2C=CS(=O)(=O)C2)cc1` (stereo not given) it was -6.81% (inactive); in that of `O=C(C1CCN(S(=O)(=O)c2cnc[nH]2)CC1)N1CCN(Cc2ccc3c(c2)OCO3)CC1`, 0.71% (inactive); in that of `COc1cc(OC)cc(C(=O)NCC(=O)N2CCCCCCC2)c1`, -3.62% (inactive).
As to `O=c1[nH]c2ccccc2n2c(-c3ccccc3)nnc12`, the inhibition is 46.7% (active).
In the case of `CCCCc1nc(SCC(=O)Nc2nnc(C(C)C)s2)n[nH]1` it was -4.74% (inactive); in that of `CC(C)CCSc1ncnc2c1oc1nc3c(cc12)COC(C)(C)C3`, 1.9% (inactive); in that of `Cc1cc(-c2n[nH]c(=S)n2/N=C/C(Br)=C/c2ccccc2)n[nH]1`, 29.1% (inactive).
The value for `CCOC(=O)CSc1nc2ccc(C)cc2n2cnnc12` was 53% (active); that for `Cn1c2ccccc2c2cc(/C=C(\NC(=O)c3ccccc3)C(=O)NCC(=O)O)ccc21` was -5.19% (inactive).
In the case of `COc1cc(Cl)c(C)cc1NC(=O)CSc1nnc(CN2CCCC2)o1` it was -4.86% (inactive); in that of `C=CC[C@@H](CC(=O)N[C@@H](CO)Cc1ccccc1)C(=O)N[C@H](COC(=O)[C@H](CC=C)CC(=O)OC(C)(C)C)Cc1ccccc1`, -4.61% (inactive).
For `CN(C)c1ccc(C(=S)N2CCN(C(=S)Nc3ccc(Cl)cc3)CC2)cc1`, the inhibition is 7.9% (inactive).
The value for `O=C1Nc2cc(C(=O)N3CCC(N4CCCCC4)CC3)ccc2S/C1=C\c1ccccc1` was -1.91% (inactive).
As for `Cc1nn(C)cc1S(=O)(=O)N1CCN(c2ccc(F)cc2)CC1`, the inhibition was -0.86% (inactive).
In the case of `COc1ccc(CN(Cc2ccc(OC)cc2)C(=O)c2cccs2)cc1` it was 1.52% (inactive); in that of `COc1ccc(S(=O)(=O)N2CCCC2CNC(=O)C(=O)NC2CC2)cc1` (stereo not given), 0.83% (inactive).
The value for `COc1ccc(NC(=O)CSc2ccc(-c3ccco3)nn2)c(OC)c1` was 47.3% (active); that for `COc1ccc(N(C(=O)c2cccnc2)S(=O)(=O)c2ccc(OC)c(OC)c2)cc1` was -5.15% (inactive).
In the case of `CCOC(=O)C(C)n1cnc2scc(-c3ccc(C)c(C)c3)c2c1=O` (stereo not given) it was -0.93% (inactive); in that of `Cc1noc(C)c1S(=O)(=O)N(C)C[C@H]1Oc2ccc(NC(=O)C3CC3)cc2C(=O)N([C@H](C)CO)C[C@@H]1C`, 3.28% (inactive); in that of `C/C=C/c1ccc(OCC(=O)NNC(=O)CN(C)S(=O)(=O)c2ccc(C)cc2)c(OC)c1`, 0.23% (inactive).
Turning to `CC1CC(C)CN(C(=O)CSc2nnc(CSc3ncccn3)n2C)C1` (stereo not given), the inhibition is -4.12% (inactive).
The value for `Cc1ccc2c(c1)N(S(=O)(=O)c1cc(-c3cc(C)no3)ccc1C)CCO2` was 1.39% (inactive); that for `COc1ccc(-c2csc3ncnc(Oc4ccc5c(C)cc(=O)oc5c4)c23)cc1` was 6.07% (inactive); that for `CCCCN1C(=O)CCC(C(=O)O)C1c1ccc(OC)cc1` (stereo not given) was 7.8% (inactive).
The value for `CCOC(=O)C1CCN(C(=O)CC2C(=O)N(Cc3ccccc3)C(C)c3nc4ccccc4n32)CC1` (stereo not given) was -7.65% (inactive).
With `CCN(CC)C(=O)C(=O)c1cn(CC(=O)NCc2ccc3c(c2)OCO3)c2ccccc12`, the inhibition is -5.09% (inactive).
In the case of `C/C(=N\NC(=O)COc1ccc(C)cc1[N+](=O)[O-])c1ccc2c(c1)OCCO2` it was 2.16% (inactive); in that of `COc1ccccc1N(C(=O)Cn1nnc2ccccc21)C(C(=O)NCc1ccco1)c1ccc(C)o1` (stereo not given), -6.23% (inactive).
For the molecule `CCCCN(C(=O)c1ccc2ccccc2c1)c1c(N)n(CCCC)c(=O)[nH]c1=O`, the inhibition was -1.92% (inactive).
The value for `COc1ccc2c(c1)c(=Cc1ccc(N(C)C)cc1)c1cc(-c3ccccc3)[n+](C)n12` was 43.2% (active).
Turning to `NC(=O)C1CC=CCC1C(=O)OCC(Cl)=C(Cl)Cl` (stereo not given), the inhibition was -10.8% (inactive).
`O=c1ccc2c(-c3ccccc3S(=O)(=O)O)c3ccc(O)c(O)c3oc-2c1O`: the inhibition is 38.4% (active).
The value for `CCOC(=O)CSc1nncc2ccc(OC)c(OC)c12` was -9.31% (inactive); that for `CC(C)(C)NC(=O)CSc1nnc(NC(=O)CCc2ccccc2)s1` was -2.99% (inactive); that for `Clc1ccc(C[n+]2cc(-c3ccc(Cl)cc3)n3c2CCC3)cc1` was -3.08% (inactive).
The value for `O=C(NC1=CC(=O)c2ccccc2C1=O)c1ccccc1` was 54.1% (active); that for `CC1CN(C2CCCCC2)c2nc3c(c(=O)n(C)c(=O)n3C)n2C1` (stereo not given) was 3.52% (inactive).
`CC1CCCC(NC(=O)COC(=O)[C@@H]2CC(O)CN2S(=O)(=O)c2ccc3c(c2)OCCO3)C1C` (stereo not given in full): the inhibition was -2.96% (inactive).
In the case of `COc1ccc(CCNC(=O)C(Sc2ccccn2)c2ccccc2)cc1OC` (stereo not given) it was -5.11% (inactive).
The value for `CN1c2ccc(C=O)c3c(C=O)ccc(c23)N(C)C1(C)C` was 36.4% (active); that for `COCCNC(=O)c1ccc(-n2c(SCc3cccnc3)nc3ccccc3c2=O)cc1` was -1.32% (inactive); that for `COc1cc(/C=C/C(=O)OCC(=O)N2CCOCC2)ccc1OCC#N` was -1.34% (inactive).
In the case of `Oc1c(C(c2ccco2)N2CCC3(CC2)OCCO3)sc2ncnn12` (stereo not given) it was 0.37% (inactive); in that of `O=C(NCc1ccc2c(c1)OCO2)c1c(O)nc2sccn2c1=O`, 6.57% (inactive).
As for `COc1cc(CO)ccc1OCC(=O)Nc1cccc2ccccc12`, the inhibition is -1.93% (inactive).
